A selection: hits, their analogues and other compounds. The true share with any hit is near 1.7%.
rRNA inh HTS – inhibitors of bacterial rRNA selective over humanized ribosomes; E. coli WT GFP vs humanized-ribosome RFP mutants, fluorescence, 24 h; stronger effect = lower value; DMSO median 0, no signal -100; GFP signal change (wild-type ribosome), % (concentration not given with the values); 350,000 compounds, 1.6% hits; AID 720706;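 active = significant combined selectivity score with lowered wild-type GFP, culture density cut under 30%, mutant RFP and density less affected; inactive = any of these conditions unmet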
CFTR F508del cor – CFTR F508del correction in bronchial cells; activity (quench increase), % at 7.58 µM; CFBE cells, YFP halide quenching; stimulated with forskolin plus potentiator P3; % fluorescence drop versus neutral controls; 350,000 compounds, 0.36% hits;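 active = mean added fluorescence quench of at least 8% versus neutral control, with both replicates also reaching 8%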;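 also: cells transiently co-express mutant CFTR-F508del with the halide-sensitive YFP; corrector assay measuring rescue of mutant channel to the surface after 24 h compound exposure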
CaV13 ICDI inh – Disruptors of the CACNA1D IQ motif to Ca2+-dependent inactivation inhibitor domain association, primary screening, Förster resonance energy transfer in intact living …; 340,000 compounds, 0.098% hits; AID 743397; HEK cells, CFP/YFP FRET ICDI-IQ, plate reader, 10 min; percent FRET-ratio fall versus neutral wells; inhibition, % at 12.3 µM;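 active = mean replicate inhibition of at least 30% and at least 1% of replicates passing that level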
Cneo AK release – Cryptococcus neoformans lysis via adenylate kinase release. AID 651654. C. neoformans lysis, adenylate kinase release luminescence, 4 h; normalised: neutral wells 0, clomiphene wells 100. lysis activity, % at 15 µM. 360,000 compounds, 0.2% hits;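 active = mean lysis activity across replicates of at least 80%, whatever share of replicates individually reach that level; inactive = mean lysis activity below 80%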
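Test system: log-phase Cryptococcus neoformans yeast cells. Input: 5 × 10^6 yeast cells/mL. Medium: fresh YPD growth medium. Doses: single dose. Incubation: static 4 h at 37 °C with compound, 1 h detection. Measured by: luminescent adenylate kinase detection reagent. Read-out: signal increase indicating cell lysis. Benchmarks: Clomiphene.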
A number is an active result; i = inactive; nt = no result shown; + = active, no number; ! = a repeat was not active.

SMILES	rRNA inh HTS	CFTR F508del cor	CaV13 ICDI inh	Cneo AK release
COc1ccc(CNc2ccc(C)c(C)c2)c(OC)c1OC	-20	i	i	nt
COCOc1cccc(CN2CCC(C)(Oc3cccc(C#N)c3)C2)c1 (stereo not drawn)	i	8.7	i	i
COc1cccc(C(=O)Oc2cc3c4c(c2)C(C)=CC(C)(C)N4C(=O)C3=O)c1	-20	i	i	i
COc1cc(/C=C/c2cc(C(=O)O)c3ccccc3n2)ccc1OC(F)F	-26	i	i	nt
CCCN1CCc2c(sc(NC(=O)C3CCN(S(=O)(=O)c4cccs4)CC3)c2C(N)=O)C1	i	i	33.8	i
C[C@H](O)C#Cc1ccc2c(c1)O[C@@H](CN(C)C(=O)C1CCCCC1)[C@@H](C)CN([C@H](C)CO)S2(=O)=O	i	i	nt	i
CN1CCN(C(=O)C[C@H]2CC[C@@H]3[C@H](COC[C@H](O)CN3C(=O)Nc3cc(Cl)cc(Cl)c3)O2)CC1	i	i	nt	i
C/C(=N\NC(=O)c1cc(O)ccc1O)c1cccc(NC(=O)c2ccc(Cl)cc2)c1	-26	i	nt	i
CO[C@H]1CN(C)C(=O)c2ccc(NC(=O)c3ccno3)cc2OC[C@@H](C)NC[C@H]1C	i	i	nt	i
Cc1ccc(OCCC(=O)OCC(=O)c2c(N)n(CC(C)C)c(=O)n(C)c2=O)cc1	i	i	i	i
COc1ccccc1NC(=O)CSc1ccc(-c2ccccn2)nn1	i	8.1	i	i
COc1ccc(CCNC(=O)c2cc([N+](=O)[O-])ccc2N2CCOCC2)cc1	i	i	i	nt
CC(C)CC#Cc1ccc([C@@H]2[C@H](CO)N3C(=O)CN(S(C)(=O)=O)C[C@@H]23)cc1	i	nt	nt	nt
COc1ccc(NC(=O)c2cccn(CC=C(C)C)c2=O)cc1	-26	i	i	nt
CS(=O)(=O)c1ccc(Cl)c(NC(=O)CSc2n[nH]c(N)n2)c1	i	i	i	i
COc1ccc(NC(=O)CSc2nc(C)cc(C)n2)c([N+](=O)[O-])c1	i	i	i	nt
Cc1cccc(OCCN2C(=O)C(=O)c3cc(C)ccc32)c1	i	i	i	i
CS(=O)(=O)N1C2CN(CC3CC3)CC1C2c1ccc(Br)cc1 (stereo not drawn)	i	nt	nt	nt
COc1ccc(NC(=O)CSc2ccccn2)c([N+](=O)[O-])c1	-26	i	i	i
CCOc1ccc(/C(O)=C2/C(=O)C(=O)N(c3ncccn3)C2c2ccc(Cl)cc2)cc1 (stereo not drawn)	-31.6	i	i	i
COc1ccc(Br)c(-c2nnc(CS(=O)(=O)c3ccccc3)o2)c1	i	i	i	i
CC(=O)N1[C@H](CO)[C@H](c2ccc(-c3ccc(F)cc3)cc2)[C@@H]1CNC(=O)C1CC1	i	i	nt	i
CO[C@@H]1CN(C)C(=O)c2cc(NC(=O)Nc3c(C)noc3C)ccc2OC[C@@H](C)N(C)C[C@@H]1C	i	9.6	nt	i
C[C@@H]1CCCCO[C@H](CN(C)C(=O)CCC(F)(F)F)[C@H](C)CN([C@H](C)CO)C(=O)c2cc(NC(=O)CCC(F)(F)F)ccc2O1	i	i	nt	i
Clc1ccc(SCc2cn3ccccc3n2)cc1	-28	i	i	nt
SMILES	rRNA inh HTS	CFTR F508del cor	CaV13 ICDI inh	Cneo AK release
N#C/C(=C/N1CCOCC1)c1ccccc1	nt	nt	i	i
Cc1ccc(CS(=O)Cc2ccc(C(=O)NCCc3ccccc3)o2)cc1 (stereo not drawn)	-22	i	i	i
COc1ccc(-[n+]2c(C)cc(/C=C3\Sc4ccccc4N3C)cc2C)cc1	i	i	34	nt
Cc1cc(C(=O)N/N=C/c2cc([N+](=O)[O-])ccc2O)c2ccccc2n1	nt	nt	i	nt
CCNC(=S)SCCOc1ccccc1C	-33.9	nt	i	i
CN(CC(=O)Nc1ccccc1C(F)(F)F)Cc1c(O)ccc2ccccc12	-27	i	i	i
Cc1noc(C)c1S(=O)(=O)Nc1ccc2c(c1)CC(=O)N([C@H](C)CO)C[C@H](C)[C@@H](CN(C)C(=O)Nc1ccc3c(c1)OCO3)O2	i	i	nt	i
COc1ccc(C#Cc2cnc3c(c2)C(=O)N([C@H](C)CO)C[C@H](C)[C@H](CN(C)S(=O)(=O)c2cccc(F)c2)O3)cc1OC	i	i	nt	i
COc1ccc(-c2cc(C)no2)cc1S(=O)(=O)N1CCN(c2cccc(C)c2)C(C)C1 (stereo not drawn)	i	i	i	i
CCCNC(=O)C[C@@H]1CC[C@@H]2[C@H](COC[C@H](O)CN2S(=O)(=O)c2ccc(Oc3ccccc3)cc2)O1	i	i	nt	i
C[C@@H]1CN([C@H](C)CO)C(=O)c2cc(C3=CCCC3)cnc2O[C@@H]1CN(C)C(=O)C1CC1	i	i	nt	nt
O=c1[nH]c(/C=C/c2ccccc2F)nc2ccccc12	i	9.8	i	i
CCOC(=O)c1ccc(NC(=S)Nc2ccc(C)cc2)cc1	i	i	i	i
COc1cccc(S(=O)(=O)N2C[C@@H]3N[C@H](C2)C3c2ccc(-c3cccc(C)c3)cc2)c1 (stereo partly drawn)	i	12.1!	nt	nt
O=S(=O)(c1ccc(Cl)cc1)N1CCN=C1SCc1cccnc1	i	i	i	nt
C[C@@H]1CN([C@H](C)CO)S(=O)(=O)c2ccc(-c3ccccc3)cc2O[C@H]1CN(C)C(=O)C1CCCCC1	i	i	nt	105.0
COc1ccccc1OCCNC(=O)c1ccccc1C	nt	nt	i	i
COc1ccc2cc3c(N)nn(C(=O)Cc4c[nH]c5ccccc45)c3nc2c1	-33.4	i	i	nt
O=C(/C=C/c1cccc([N+](=O)[O-])c1)NCCSCc1ccc(Cl)cc1	-20.4	nt	nt	nt
CCCCC/C=C\C/C=C\C/C=C\CCCCC(=O)O	nt	9.0	i	i
O=[N+]([O-])c1cc(C(F)(F)F)cc([N+](=O)[O-])c1NCCNC(=S)Nc1cccc(F)c1	-25	i	i	nt
c1ccc(-c2cn3nc4c(nc3n2)CCCC4)cc1	nt	nt	34	nt
C[C@H]1CN([C@@H](C)CO)C(=O)Cc2cc(NS(C)(=O)=O)ccc2O[C@H]1CN(C)S(=O)(=O)c1ccccc1	i	i	nt	i
Cc1ccccc1S(=O)(=O)N1C[C@@H]2N[C@H](C1)C2c1ccc(-c2cccc(C#N)c2)cc1 (stereo partly drawn)	i	8.4!	nt	nt
CN1[C@@H]2c3ccc(-c4cccnc4)c(=O)n3C[C@@H]2[C@@H](CO)[C@@H]1C(=O)N1CCc2ccccc2C1	i	i	nt	113
C[C@H](CO)N1C[C@H](C)[C@H](CN(C)S(=O)(=O)c2cccs2)Oc2ncc(-c3ccc(F)cc3)cc2C1=O	i	i	nt	i
N#CC1=C(N)Oc2cc(N)ccc2C1c1ccc(F)cc1F (stereo not drawn)	i	i	+	i
O=C(NC(=S)Nc1nc(-c2cccc([N+](=O)[O-])c2)cs1)c1ccccc1Cl	-19.0	i	i	nt
COc1ccc(C(=O)Nc2ccc(NC(=O)c3cccc(F)c3)cn2)cc1	i	13.3	i	i
CC(Oc1ccccc1)C(=O)NC1CCCCCCC1 (stereo not drawn)	i	i	i	i

Screening results: PubChem BioAssay, Broad Institute
